Screens: PubChem BioAssay, several laboratories
The full list was thinned out, with hits kept by preference.
Redox H2O2 prof: compounds producing H2O2 with reducing agent – biochemical, NIH compound library profiling, artefact control for MLSCN library redox annotation, primary screen; DTT-dependent redox cycling H2O2, phenol red/HRP absorbance; 100% = 100 µM peroxide control, 0% = buffer; activation, % at 10 µM; hit rate 0.03% among 200,000; AID 878, 2007;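 active = activation of at least 50% relative to the plate's high and low controls in the primary single-dose screen; inactive = activation below 50%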;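 note: compound incubated with DTT at 0.8 mM final as the reducing agent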
PfGluPho inh: PfG6PD enzyme inhibitors, primary screen, biochemical, fluorescence intensity, uHTS; glucose-6-phosphate dehydrogenase-6-phosphogluconolactonase (Plasmodium falciparum 3D7); PfGluPho enzyme, NADPH resazurin-diaphorase fluorescence; inhibition, % at 20 µM; hit rate 0.78% among 350,000; AID 504690, 2011;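 active = inhibition reaching at least a set limit at 20 µM in the primary screen, cut at about 59% in these data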;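 note: 0% = DMSO wells with substrate and 100% = DMSO wells lacking glucose-6-phosphate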
G6PDH CS: L. mesenteroides G6PDH inhibitors, counter-screen for G6PDH-coupled screening assays, biochemical, Leuconostoc mesenteroides enzyme; glucose-6-phosphate dehydrogenase [Leuconostoc mesenteroides]; Purified L. mesenteroides G6PDH, diaphorase/resazurin coupled fluorescence, 45 min; inhibition, % at 5 µM; hit rate 0.12% among 200,000; AID 1020, 2008
Diaph inh CS: diaphorase inhibitors and chemical oxidizers, primary screen, counter-screen for diaphorase-coupled primary assays, biochemical, uHTS, resorufin fluorescence; hit rate 0.69% among 190,000; AID 1217, 2008; diaphorase resazurin-to-resorufin fluorescence, NADH, 16 min; bacterial (C. kluyveri) enzyme, not human; inhibition, % at 20 µM;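 active = primary screen inhibition at 20 µM above a set limit, cut at about 50% in these data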;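 note: plate controls were DMSO with full reaction for no effect and wells lacking NADH for full effect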
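Test system: Clostridium kluyveri diaphorase enzyme / Quantity: diaphorase at 0.14 U/mL in enzyme working solution / Incubation: 16-min room-temperature incubation before reading / Benchmarks: NADH-free wells as positive control, DMSO-only neutral wells / Signal: resorufin fluorescence 544/590 nm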
L major viab: Leishmania major promastigote growth inhibition, primary screen. Leishmania major promastigotes, resazurin fluorescence viability. inhibition, % at 10 µM. hit rate 9% among 200,000;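 note: promastigotes grown with compound for 44 hours at 28 °C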
Diaphorase act: compounds boosting diaphorase resazurin reduction – biochemical, uHTS, resorufin fluorescence, counter-screen for diaphorase-coupled primary assays, primary screen; Diaphorase/resazurin coupled assay, 16 min; hits give high values; 1 = vehicle wells, 0 = NADH-free wells; activation factor at 20 µM; hit rate 0.005% among 190,000; AID 1229, 2008;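 active = diaphorase activity raised at least twofold by the compound at 20 µM; inactive = activation factor below 2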
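test system = bacterial diaphorase enzyme (C. kluyveri) | quantity = enzyme 0.07 U/mL final | reagent = NADH substrate 0.114 mM plus resazurin dye 0.1 mM, final | incubation = 16 min enzyme reaction, ambient temperature | buffer or medium = HEPES pH 7.4 buffer with MgCl2 and Tween 20 | signal = fluorescence of resorufin, 544 nm excitation, 590 nm emission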
An asterisk follows results filed as active; . = no result given. Cut-off read from the data, not from the text of the source, unless noted: active = inhibition above about 50%; inactive = the rest.

SMILES	Redox H2O2 prof	PfGluPho inh	G6PDH CS	Diaph inh CS	L major viab	Diaphorase act
CCC(=O)N1CCc2cc(S(=O)(=O)NCCN3CCC(C)CC3)ccc21	0	-11	-4	4	54*	1
Cc1cc(C=O)c(C)n1-c1cc(C(F)(F)F)ccc1N1CCOCC1	0	19	2	11	94*	0.9
COc1cc(/C=C/C(=O)Nc2ccc(S(=O)(=O)Nc3onc(C)c3C)cc2)cc(OC)c1OC	.	-18	.	.	.	.
C/C(=N\NC(=O)c1ccc(NS(=O)(=O)c2cccs2)cc1)c1ccc2c(c1)OCO2	0	-21	1	14	74*	0.9
O=C(NNC1=Nc2cccc3cccc1c23)c1ccc(Br)cc1	0	-3	21	-24	82*	1.2
CCn1cc(C(=O)NCCCN2CCC(C)CC2)c2cc(OC)c(OC)cc2c1=O	-1	-2	3	24	14	0.8
CCOC(=O)c1c(NC(=O)CSc2nnc(-c3ccncc3)n2Cc2ccco2)sc(C)c1C	0	-13	6	32	56*	0.7
Cn1c2ccccc2c(=O)c2ccc(Cl)cc21	.	-11	.	.	.	.
CC(C)(O)/C=C/C[C@](C)(O)C1CC[C@]2(C)C1[C@H](O[C@H]1O[C@@H](CO)[C@H](O)[C@@H](O)[C@@H]1O)CC1[C@@]3(C)CC[C@H](O)C(C)(C)C3[C@@H](O)C[C@]12C (stereo not given in full)	.	12	.	.	.	.
CCOC(=O)/C(=N\Nc1ccccc1[N+](=O)[O-])c1csc(N)n1	0	-3	10	15	52*	0.9
CCCCOC(=O)/C=C/c1c(C)[nH]c(=O)[nH]c1=O	0	-12	5	8	52*	0.9
COCCn1c(=NC(=O)c2ccc3c(c2)OCO3)c(C#N)cc2c(=O)n3cccc(C)c3nc21	-2	.	5	10	36	0.9
COc1ccc(C(=O)COC(=O)CNC(=O)c2ccc(Cl)cc2Cl)c(OC)c1	.	8	.	.	.	.
O=[N+]([O-])c1ccc2[nH]c(=S)sc2c1	.	22	.	.	.	.
O=C1Nc2ccccc2C12OCC1(CO2)COC2(OC1)C(=O)Nc1ccccc12 (stereo not given)	0	7	5	13	91*	0.9
CC(=O)C[C@H](O)CC(=O)[C@H]1OC(=O)CCCCCCCCc2ccccc21	.	4	.	.	.	.
Cc1cc(C)cc(NC(=O)CC23CC4CC(C2)CC(n2nnc(C)n2)(C4)C3)c1	0	21	10	13	46	0.9
COc1ccccc1C(=O)NCC(=O)N/N=C/c1cc(Br)ccc1OC(=O)/C=C\c1ccco1	0	7	1	26	92*	0.7
CCN(CC)CCCCCOc1ccccc1OC	0	8	7	4	37	1
CC(C)CC(=O)Nc1c2c(nn1-c1cccc(Cl)c1)CS(=O)C2 (stereo not given)	.	0	.	.	.	.
CCN(CC(=O)Nc1ccc2c(c1)OCCO2)Cc1cc(=O)oc2c(C)c(C)ccc12	2	-3	7	8	81*	0.9
CCOC(=O)C1=C(COC(=O)COc2cc(C)ccc2C)NC(=O)NC1C (stereo not given)	.	1	.	.	.	.
CC1CCCCN1c1nnc(NC(=O)c2cc(-c3ccc(Br)cc3)on2)s1 (stereo not given)	0	-54	-60	9	19	0.9
COc1cc(/C=N/Nc2nc(C)cc(C)n2)ccc1OC(=O)c1ccco1	1	5	3	14	51*	0.9
Cc1ccc(S(=O)(=O)N(Cc2cc3ccccc3[nH]c2=O)c2cccc(C)c2)cc1	.	-5	.	.	.	.
SMILES	Redox H2O2 prof	PfGluPho inh	G6PDH CS	Diaph inh CS	L major viab	Diaphorase act
CN(C)S(=O)(=O)c1ccc(N2CCCC2)c(C(=O)Nc2nc(-c3ccc(F)c(F)c3)cs2)c1	0	-15	0	15	52*	0.8
Cc1ccc(-c2nn(-c3ccccc3)cc2CO)cc1	.	12	.	.	.	.
Cc1ccc(NC(=O)CN(C)C(=O)CCC(=O)c2cccs2)cc1	0	-1	-3	15	-4	0.9
CCOC(=O)c1ccc(NC(=S)N(CCN2CCCCCC2)Cc2ccco2)cc1	-2	16	-6	-11	95*	1.1
Cc1cc(OCC(=O)N2CCOCC2)ccc1[N+](=O)[O-]	.	1	.	.	.	.
O=C(Nc1ccccc1C(=O)N1CCCCC1)c1cccs1	.	-2	.	.	.	.
Cc1nn(CC(=O)NC2CC2)c(C)c1S(=O)(=O)N(C)C	.	-5	.	.	.	.
O=C(O)CCC(=O)Nc1ccc(/C=C/C(=O)C2CC2)cc1	0	3	11	.	-4	.
O=C(O)c1cccc2c1C(=O)c1ccc(-c3ccc(F)cc3F)cc1S2(=O)=O	.	-32	.	.	.	.
CC(C)CC(OC(=O)CC1Sc2ccccc2NC1=O)C(=O)NC1CCCC1 (stereo not given)	.	0	.	.	.	.
COc1ccccc1NC(=O)Nc1cc(NC(=O)Nc2ccccc2OC)c(C)nc1C	1	-5	3	5	64*	1
Cc1cc(C)c(NC(=O)/C(=C/c2ccccc2)c2ccccc2)c(C)c1	0	-7	5	7	98*	0.9
Cc1cc(N2CCN(C)CC2)ccc1NC(=O)c1cccc(S(=O)(=O)N2CCc3ccccc3C2)c1	0	0	-3	-45	98*	1.5
COC(=O)[C@]1(C)CCC[C@@]2(C)C3CC[C@@]4(C)C[C@]3(CCC21)CC(=O)N4C (stereo not given in full)	.	-1	.	.	.	.
CN(CC(=O)Nc1ccc(F)c(F)c1F)C(=O)CCN1C(=O)C2CC=CCC2C1=O (stereo not given)	.	-16	.	.	.	.
CN1CCCN(C(c2ccccc2)c2ccc(Cl)cc2)CC1 (stereo not given)	0	-7	8	3	99*	1
CCCn1c(CNc2ccc(Br)cc2)nc2ccccc21	-1	22	-1	36	97*	0.6
N/C(=N/O)c1ccccc1N1CCC(Cc2ccccc2)CC1	-2	-11	4	18	23	0.8
COc1cc(/C=N/Nc2ccc3ccccc3c2)ccc1OC(=O)c1ccco1	2	14	-41	43	88*	0.6
O=C(Nc1nnc(-c2ccc(F)cc2)o1)c1cc(Cl)sc1Cl	0	-10	2	10	62*	0.9
CC(C)C(c1nnnn1Cc1ccc(F)cc1)N1CCN(C2CCCC2)CC1 (stereo not given)	-2	9	15	0	4	1
